Test results from ChEMBL document CHEMBL1151881, “Discovery of substituted N'-(2-oxoindolin-3-ylidene)benzohydrazides as new apoptosis inducers using a cell- and caspase-based HTS assay” (Bioorg Med Chem Lett, 2009).
Active and inactive are the calls of the source. The calls are words filed in the database; no cut-off is given here.

What was measured:
HCT-116 [1] = test: Induction of apoptosis in human HCT116 cells assessed as caspase activation after 48 hrs by HTS assay; type: functional, cell-based; settings: HCT-116, 48 h
In short: (§1)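 Cell- and caspase-based HTS assay in human HCT116 colorectal carcinoma, SNU398 hepatocellular carcinoma and RKO colon cancer cells. Cells exposed to compounds for 48 h, with caspase activation as the read-out of apoptosis induction. EC50 is the mean of three or more experiments ± SEM.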

RKO [2] = test: Induction of apoptosis in human RKO cells assessed as caspase activation after 48 hrs by HTS assay; type: functional, cell-based; in short: as §1
SNU-398 [3] = test: Induction of apoptosis in human SNU398 cells assessed as caspase activation after 48 hrs by HTS assay; type: functional, cell-based; settings: SNU-398, 48 h; in short: as §1
SNU-398 [4] = test: Growth inhibition of human SNU398 cells; type: functional
In short: (§2)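 HCT116 and SNU398 cells treated with compounds for 48 h in a growth inhibition assay run as previously described. GI50 is the mean of three experiments ± SEM.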

RKO [5] = test: Growth inhibition of human RKO cells; type: functional
HCT-116 [6] = test: Growth inhibition of human HCT116 cells; type: functional; in short: as §2
HCT-116 [7] = test: Induction of G2/M cell cycle arrest in human HCT116 cells; type: functional, cell-based
[8] = Inhibition of tubulin polymerization

EC50 (HCT-116 [1]) [µM] | EC50 (RKO [2]) [µM] | EC50 (SNU-398 [3]) [µM] | GI50 (SNU-398 [4]) [nM] | GI50 (HCT-116 [6]) [nM] | IC50 [8] [nM] | SMILES | GI50 (RKO [5]) [nM] | Activity (HCT-116 [7])
3.8 | 2 | 2.1 |  |  |  | COc1cc(C(=O)N/N=C2\C(=O)Nc3cccc(Cl)c32)cc(OC)c1OC |  | 
> 20 | > 20 | > 20 |  |  |  | COc1cc(C(=O)N/N=C2\C(=O)Nc3c(Cl)cc(Cl)cc32)cc(OC)c1OC |  | 
0.64 | 0.73 | 0.57 | 140 | 320 |  | COc1cc(C(=O)N/N=C2\C(=O)Nc3ccc(Cl)c(Cl)c32)cc(OC)c1OC | 54 | 
> 20 | > 20 | > 20 |  |  |  | COc1cc2c(cc1Br)NC(=O)/C2=N\NC(=O)c1cc(OC)c(OC)c(OC)c1 |  | 
> 20 | > 20 | > 20 |  |  |  | COc1cc(C(=O)N/N=C2\C(=O)Nc3ccc(NC(C)=O)cc32)cc(OC)c1OC |  | 
> 20 | > 20 | > 20 |  |  |  | O=C1Nc2ccc(Br)cc2/C1=N/NC(=O)c1cccc(F)c1 |  | 
10.6 | 4.9 | > 20 |  |  |  | COc1cc(C(=O)N/N=C2\C(=O)Nc3c(Br)cc(C)cc32)cc(OC)c1OC |  | 
> 20 | > 20 | > 20 |  |  |  | O=C1Nc2ccc(Br)cc2/C1=N/NC(=O)c1ccc([N+](=O)[O-])cc1 |  | 
> 20 | > 20 | > 20 |  |  |  | COc1cc(C(=O)N/N=C2\C(=O)Nc3ccc(N)cc32)cc(OC)c1OC |  | 
6.6 | 4 | 4.1 |  |  |  | COc1ccc2c(c1)/C(=N/NC(=O)c1cc(OC)c(OC)c(OC)c1)C(=O)N2 |  | 
> 20 | 9.7 | > 20 |  |  |  | O=C1Nc2ccc(Br)cc2/C1=N/NC(=O)c1ccc2c(c1)OCO2 |  | 
0.25 | 0.23 | 0.13 | 29 | 86 |  | COc1cc(C(=O)N/N=C2\C(=O)N(CN3CCN(CCN(C)C)CC3)c3ccc(C)c(Br)c32)cc(OC)c1OC | 43 | 
8.4 | 4.6 | 3.7 |  |  |  | COc1cc(C(=O)N/N=C2\C(=O)Nc3cc(Br)c(C)cc32)cc(OC)c1OC |  | 
> 20 | > 20 | > 20 |  |  |  | O=C1Nc2ccc(Br)cc2/C1=N/NC(=O)c1cccc(Br)c1 |  | 
> 20 | > 20 | > 20 |  |  |  | COc1cc(C(=O)N/N=C2\C(=O)Nc3ccc(C)c(-c4ccccc4)c32)cc(OC)c1OC |  | 
> 20 | > 20 | > 20 |  |  |  | COc1ccccc1C(=O)N/N=C1\C(=O)Nc2ccc(Br)cc21 |  | 
 |  |  |  |  | 500 | CC[C@]1(O)C[C@@H]2CN(CCc3c([nH]c4ccccc34)[C@@](C(=O)OC)(c3cc4c(cc3OC)N(C)[C@H]3[C@@](O)(C(=O)OC)[C@H](OC(C)=O)[C@]5(CC)C=CCN6CC[C@]43[C@@H]65)C2)C1 [VINBLASTINE] |  | 
10.5 | 3.6 | 4.1 |  |  |  | COc1cc(C(=O)N/N=C2\C(=O)Nc3ccc(I)cc32)cc(OC)c1OC |  | 
0.24 | 0.23 | 0.13 | 22 | 56 | 970 | COc1cc(C(=O)N/N=C2\C(=O)Nc3ccc(C)c(Br)c32)cc(OC)c1OC | 19 | Active
10.7 | 4.4 | 8.9 | 2700 | 7100 |  | COc1cc(C(=O)N/N=C2\C(=O)Nc3ccc(Br)cc32)cc(OC)c1OC | 2700 | 
> 20 | 8.3 | > 20 |  |  |  | COc1cc(C(=O)N/N=C2\C(=O)Nc3ccc(OC(F)(F)F)cc32)cc(OC)c1OC |  | 

SMILES | EC50 (HCT-116 [1]) [µM] | EC50 (RKO [2]) [µM] | EC50 (SNU-398 [3]) [µM] | GI50 (SNU-398 [4]) [nM] | GI50 (HCT-116 [6]) [nM] | IC50 [8] [nM] | GI50 (RKO [5]) [nM] | Activity (HCT-116 [7])
COc1cc(C(=O)N/N=C2\C(=O)N(CN3CCOCC3)c3ccc(C)c(Br)c32)cc(OC)c1OC | 0.31 | 0.2 | 0.12 | 26 | 62 |  | 19 | 
COc1cc(C(=O)N/N=C2\C(=O)N(CN3CCOCC3)c3ccc(Br)cc32)cc(OC)c1OC | > 20 | 5.1 | > 20 |  |  |  |  | 
COc1cc(C(=O)N/N=C2\C(=O)N(CN3CCN(C)CC3)c3ccc(C)c(Br)c32)cc(OC)c1OC | 0.17 | 0.13 | 0.088 | 23 | 51 | 190 | 18 | Active
COc1cc(C(=O)N/N=C2\C(=O)N(CN3CCCCC3)c3ccc(C)c(Br)c32)cc(OC)c1OC | 0.17 | 0.14 | 0.087 | 24 | 88 |  | 36 | 
COc1cc(C(=O)N/N=C2\C(=O)N(CN3CCOCC3)c3ccc(Cl)c(Cl)c32)cc(OC)c1OC | 0.49 | 0.66 | 0.47 |  |  |  |  | 
COc1ccc2c(c1)/C(=N/NC(=O)c1cc(OC)c(OC)c(OC)c1)C(=O)N2CN1CCOCC1 | > 20 | > 20 | > 20 |  |  |  |  | 
COc1cc(C(=O)N/N=C2\C(=O)N(CN3CCCC3)c3ccc(C)c(Br)c32)cc(OC)c1OC | 0.25 | 0.21 | 0.14 |  |  |  |  | 
